Assay [1] concerns the target T1, Alpha-1B adrenergic receptor (Homo sapiens) (UniProt P35368).
T1 sequence (whole entry): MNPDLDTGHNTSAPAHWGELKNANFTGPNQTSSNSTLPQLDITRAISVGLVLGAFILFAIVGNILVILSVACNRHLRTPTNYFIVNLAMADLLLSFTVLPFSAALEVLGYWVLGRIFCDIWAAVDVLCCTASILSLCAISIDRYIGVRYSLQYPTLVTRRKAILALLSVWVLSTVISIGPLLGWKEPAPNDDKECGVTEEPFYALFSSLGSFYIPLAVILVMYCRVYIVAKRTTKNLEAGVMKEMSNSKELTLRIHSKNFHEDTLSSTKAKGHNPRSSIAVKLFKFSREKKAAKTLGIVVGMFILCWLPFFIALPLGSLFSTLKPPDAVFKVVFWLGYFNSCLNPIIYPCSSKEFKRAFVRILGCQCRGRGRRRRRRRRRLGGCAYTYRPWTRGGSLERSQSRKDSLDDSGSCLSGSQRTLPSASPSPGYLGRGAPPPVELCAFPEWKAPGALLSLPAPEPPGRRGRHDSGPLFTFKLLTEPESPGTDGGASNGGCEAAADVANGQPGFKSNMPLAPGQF
Kind of assay: Agonist activity at human alpha1 beta adrenergic receptor expressed in CHOK1 cells co-expressing Galpha15 assessed as increase in calcium influx by measuring fluorescence intensity at 100 uM by FLIPR assay relative to epinephrine. It is filed as functional, cell-based. In a few lines: (§1)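 Stably transfected CHO-K1/Gα15 lines (ADRB1, ADRB2 or ADRA1B) grown in Ham's F12 with 10% FBS, Zeocin and Hygromycin B at 37 °C. Seeded 1.5 × 10⁴ cells/well, 18 h, then Calcium 4 dye 1 h at 37 °C and 15 min room temperature. Compound (100 μM) added at 21 s of a 120 s FLIPR Tetra read. Stocks were 100 mM in DMSO, diluted in HBSS/20 mM HEPES pH 7.4. n = 4.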

Assay [2] deals with Beta-1 adrenergic receptor (Homo sapiens) (UniProt P08588). Kind of assay: Agonist activity at human beta1 adrenergic receptor expressed in CHOK1 cells co-expressing Galpha15 assessed as increase in calcium influx by measuring fluorescence intensity at 100 uM by FLIPR assay relative to epinephrine. It is filed as functional, cell-based. A digest of the protocol: as §1
Assay [3] deals with Beta-2 adrenergic receptor (Homo sapiens) (UniProt P07550). Nature of the assay: Agonist activity at human beta2 adrenergic receptor expressed in CHOK1 cells co-expressing Galpha15 assessed as increase in calcium influx by measuring fluorescence intensity at 100 uM by FLIPR assay relative to isoproterenol. It is filed as functional, cell-based. In a few lines: as §1
The target in assay [4] is Beta-2 adrenergic receptor (Cavia porcellus, UniProt Q8K4Z4). Kind of assay: Agonist activity at beta2 adrenergic receptor in guinea pig tracheal smooth muscle assessed as inhibition of histamine-induced tracheal smooth muscle contraction by measuring spasmolysis in absence of beta adrenergic receptor antagonist propranolol.
Assay [5] addresses Beta-2 adrenergic receptor (Cavia porcellus) (UniProt Q8K4Z4). Kind of assay: Agonist activity at beta2 adrenergic receptor in guinea pig tracheal smooth muscle assessed as inhibition of histamine-induced tracheal smooth muscle contraction by measuring spasmolysis preincubated for 15 mins in presence of beta adrenergic receptor antagonist propranolol followed by histamine addition.

Activity calls are given as the source filed them. The calls are words filed in the database; no cut-off is given here.

What is called EC50 is the concentration that produces a half-maximal response.

Sequence of Beta-2 adrenergic receptor (Q8K4Z4 whole entry): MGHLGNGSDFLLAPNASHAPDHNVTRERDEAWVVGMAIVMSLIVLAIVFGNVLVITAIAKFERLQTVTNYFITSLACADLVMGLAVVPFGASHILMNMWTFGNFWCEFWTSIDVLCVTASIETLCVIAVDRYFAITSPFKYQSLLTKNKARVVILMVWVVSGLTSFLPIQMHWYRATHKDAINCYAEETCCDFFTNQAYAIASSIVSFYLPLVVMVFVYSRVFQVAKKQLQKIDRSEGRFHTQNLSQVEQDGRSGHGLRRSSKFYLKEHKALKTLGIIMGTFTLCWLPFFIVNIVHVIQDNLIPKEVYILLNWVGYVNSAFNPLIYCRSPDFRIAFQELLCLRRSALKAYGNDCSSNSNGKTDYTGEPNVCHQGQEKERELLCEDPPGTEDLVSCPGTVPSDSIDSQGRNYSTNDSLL
Sequence of Beta-1 adrenergic receptor (Homo sapiens) (P08588 whole entry, looked up): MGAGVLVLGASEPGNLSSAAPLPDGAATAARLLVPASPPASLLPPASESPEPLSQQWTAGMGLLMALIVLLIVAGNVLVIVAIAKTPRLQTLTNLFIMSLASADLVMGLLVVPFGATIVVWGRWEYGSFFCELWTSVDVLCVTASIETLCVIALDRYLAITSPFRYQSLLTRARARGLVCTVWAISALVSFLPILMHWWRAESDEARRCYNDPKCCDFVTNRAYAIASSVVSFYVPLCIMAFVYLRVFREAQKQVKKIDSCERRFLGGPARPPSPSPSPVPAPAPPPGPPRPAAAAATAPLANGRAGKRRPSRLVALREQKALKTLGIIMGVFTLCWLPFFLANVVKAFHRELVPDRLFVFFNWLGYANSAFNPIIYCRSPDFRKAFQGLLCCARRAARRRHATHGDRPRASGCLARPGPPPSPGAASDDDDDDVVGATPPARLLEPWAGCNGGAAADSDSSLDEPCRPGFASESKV
Sequence of Beta-2 adrenergic receptor (Homo sapiens) (P07550 whole entry, looked up): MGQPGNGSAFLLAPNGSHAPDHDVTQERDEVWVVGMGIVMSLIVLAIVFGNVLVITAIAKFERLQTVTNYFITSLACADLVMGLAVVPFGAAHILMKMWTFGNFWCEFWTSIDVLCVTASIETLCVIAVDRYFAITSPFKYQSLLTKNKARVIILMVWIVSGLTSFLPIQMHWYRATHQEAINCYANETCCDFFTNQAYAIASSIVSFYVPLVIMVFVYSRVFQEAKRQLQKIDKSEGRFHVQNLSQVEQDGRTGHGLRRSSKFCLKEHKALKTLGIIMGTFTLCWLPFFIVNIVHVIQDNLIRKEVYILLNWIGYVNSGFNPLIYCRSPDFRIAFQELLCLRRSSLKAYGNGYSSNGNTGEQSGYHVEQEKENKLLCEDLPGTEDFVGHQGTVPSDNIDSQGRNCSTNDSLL
Sequence of Beta-2 adrenergic receptor (Cavia porcellus) (Q8K4Z4 whole entry, looked up): as the sequence (Q8K4Z4 whole entry) above

For `CC1=NCCc2cc(O)c(O)cc21`, the Activity in assay [1] is 15.9%; in assay [2], -6.31%.
In the same order, the values of `Oc1cc2c(cc1O)[C@@H](Cc1ccccc1)NCC2` are 6.1% and 80.3%.
Taken in the same sequence, the figures for `Oc1cc2c(cc1O)C(c1ccco1)=NCC2` were 13.4% and 73.5%.
As to `Oc1cc2c(cc1O)C(c1ccccc1)NCC2` (stereo unspecified), the Activity in assay [1] is 51.5%. The result in assay [2] and in assay [3] was inactive.
`Oc1cccc(C2NCCc3cc(O)c(O)cc32)c1` (stereo unspecified): the Activity in assay [1] stood at 14.5%. The result in assay [2] and in assay [3] was inactive.
For the compound `C[C@@H]1NCCc2cc(O)c(O)cc21`, the values for the Activity in assay [1] and in assay [2] were 19.2% and -9.5%, respectively.
Regarding `Oc1ccc(C2NCCc3cc(O)c(O)cc32)cc1` (stereo unspecified), the Activity in assay [1] was 31.9%. Moreover, the result in assay [2] and in assay [3] was inactive.
With `OCc1ccc(C2NCCc3cc(O)c(O)cc32)o1` (stereo unspecified), the Activity in assay [1] is 22.3%; in assay [2], -20.3%; in assay [3], -11.1%.
As to `CC(C)NCC(O)c1ccc(O)c(O)c1` (stereo unspecified) [ISOPROTERENOL], the EC50 in assay [4] turned out to be 7.9 nM.
As to `COc1cc(C2NCCc3cc(O)c(O)cc32)ccc1O` (stereo unspecified), the Activity in assay [1] was 11.8%. The outcome in assay [2] and in assay [3] was inactive.
For `OCc1ccc(C2=NCCc3cc(O)c(O)cc32)o1`, the results for the Activity in assay [1] and in assay [2] were 13.7% and -10.4%, respectively.
In the case of `COc1ccc(C2NCCc3cc(O)c(O)cc32)cc1` (stereo unspecified), the Activity in assay [1] stood at 18.5%. The result in assay [2] and in assay [3] was inactive.
Take `Oc1cc2c(cc1O)C(c1ccco1)NCC2` (stereo unspecified): the Activity is 15.6% in assay [1], -35.3% in assay [2] and -9.23% in assay [3].
With `COc1cc(C2NCCc3cc(O)c(O)cc32)cc(OC)c1OC` (stereo unspecified), the Activity in assay [1] stood at 20.5%. Besides, the result in assay [2] and in assay [3] was inactive.
Regarding `Oc1ccc(C2NCCc3cc(O)c(O)cc32)cc1O` (stereo unspecified), in assay [1], the Activity came to 16.6%. In addition, the result in assay [2] and in assay [3] was inactive.
For `Oc1cc2c(cc1O)C(Cc1ccccc1)NCC2` (stereo unspecified), the results for the Activity in assay [1], in assay [2] and in assay [3] were 39.4%, 99.9% and 44.7%, respectively. For the same compound, the EC50 in assay [4] worked out at 800 nM. In addition, the inhibition entry in assay [5] was “Dose-dependent effect”.
In the same order, the values of `CC(C)CC1NCCc2cc(O)c(O)cc21` (stereo unspecified) are 7.7%, “inactive”, 64.5%, 2800 nM and “Dose-dependent effect”.
As for `CC(C)C[C@H]1NCCc2cc(O)c(O)cc21`, the Activity in assay [1] was 20.5%. Also, the outcome in assay [2] was inactive.
For `Oc1cc2c(cc1O)C(c1cccc3ccccc13)NCC2` (stereo unspecified), in assay [1], the Activity stood at 43.8%. For the same compound, the outcome in assay [2] and in assay [3] was inactive.
Regarding `COc1ccccc1C1NCCc2cc(O)c(O)cc21` (stereo unspecified), the Activity in assay [1] turned out to be 36.3%. The outcome in assay [2] and in assay [3] was inactive.
On to `Oc1cc2c(cc1O)CCN=C2`, for which the Activity in assay [1] is 24.2%; in assay [2] it was -6.22%.
As to `CC1NCCc2cc(O)c(O)cc21` (stereo unspecified), the figures for the Activity in assay [1], in assay [2] and in assay [3] were 22.1%, -11.4% and 2.91%, respectively.

Source of the values: ChEMBL document CHEMBL4414622, “Synthesis, Purification, and Selective β2-AR Agonist and Bronchodilatory Effects of Catecholic Tetrahydroisoquinolines from Portulaca oleracea” (J Nat Prod, 2019).
